Screens deposited in PubChem by several laboratories.
Rows were chosen to be rich in hits. Some 12% of all compounds tested hit in one or more screens of this group.
Diaph inh CS: counter-screen for diaphorase-based assays: diaphorase inhibitors and chemical oxidizers. 0.69% of 190,000 active. inhibition, % at 20 µM. diaphorase resazurin-to-resorufin fluorescence, NADH, 16 min; bacterial (C. kluyveri) enzyme, not human;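 active means primary screen inhibition at 20 µM above a set limit, cut at about 50% in these data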
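Benchmarks: positive control wells lacking NADH, neutral wells with DMSO only. System: bacterial diaphorase enzyme (C. kluyveri). Input: 0.14 U/mL diaphorase, enzyme working solution. Detection: resorufin fluorescence, excitation 544 nm, emission 590 nm. Times: 16-min room-temperature incubation before reading.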
WT yeast gro inh: growth inhibition of WT yeast, mitochondrial fusion screen; mitochondrial fusion phenotypic screen, WT strain; inhibition, % at 10 µM; 2.1% of 190,000 active; in the data active means inhibition above about 58%; tested in S. cerevisiae
L major viab: inhibitors of Leishmania major promastigote growth | AID 1063 | inhibition, % at 10 µM | Leishmania major promastigotes, resazurin fluorescence viability | 9% of 200,000 active; in the data active means inhibition above about 50%;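 further: promastigotes grown with compound for 44 hours at 28 °C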
ROMK mod: modulates human ROMK potassium channel activity; P48048; Tet-inducible ROMK, thallium flux fluorescence; actives lie on both sides; B-score at 10 µM; 2% of 130,000 active; AID 1918;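 active means signal ratio slope over the read window, or its plate-corrected B-score, at least 3 SD from the plate mean, either direction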;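 further: B-score of the F/F0 ratio slope over 7 to 12 s after thallium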
Cl transport mod: modulates chloride dependent transport by human KCC2. Q9H2X9. KCC2 cells, thallium flux FluoZin-2 fluorescence. B-score of Tl+ flux slope (higher = more flux/activation; lower = inhibition) at 10 µM. 2.2% of 190,000 active. AID 1456;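 active means thallium flux slope and its plate-corrected score both differing from the plate sample mean at a set confidence after two filtering rounds, in either direction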;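 further: slope of fluorescence scaled to starting intensity during 10 to 20 s after thallium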
Target sequence (Q9H2X9 whole entry, looked up): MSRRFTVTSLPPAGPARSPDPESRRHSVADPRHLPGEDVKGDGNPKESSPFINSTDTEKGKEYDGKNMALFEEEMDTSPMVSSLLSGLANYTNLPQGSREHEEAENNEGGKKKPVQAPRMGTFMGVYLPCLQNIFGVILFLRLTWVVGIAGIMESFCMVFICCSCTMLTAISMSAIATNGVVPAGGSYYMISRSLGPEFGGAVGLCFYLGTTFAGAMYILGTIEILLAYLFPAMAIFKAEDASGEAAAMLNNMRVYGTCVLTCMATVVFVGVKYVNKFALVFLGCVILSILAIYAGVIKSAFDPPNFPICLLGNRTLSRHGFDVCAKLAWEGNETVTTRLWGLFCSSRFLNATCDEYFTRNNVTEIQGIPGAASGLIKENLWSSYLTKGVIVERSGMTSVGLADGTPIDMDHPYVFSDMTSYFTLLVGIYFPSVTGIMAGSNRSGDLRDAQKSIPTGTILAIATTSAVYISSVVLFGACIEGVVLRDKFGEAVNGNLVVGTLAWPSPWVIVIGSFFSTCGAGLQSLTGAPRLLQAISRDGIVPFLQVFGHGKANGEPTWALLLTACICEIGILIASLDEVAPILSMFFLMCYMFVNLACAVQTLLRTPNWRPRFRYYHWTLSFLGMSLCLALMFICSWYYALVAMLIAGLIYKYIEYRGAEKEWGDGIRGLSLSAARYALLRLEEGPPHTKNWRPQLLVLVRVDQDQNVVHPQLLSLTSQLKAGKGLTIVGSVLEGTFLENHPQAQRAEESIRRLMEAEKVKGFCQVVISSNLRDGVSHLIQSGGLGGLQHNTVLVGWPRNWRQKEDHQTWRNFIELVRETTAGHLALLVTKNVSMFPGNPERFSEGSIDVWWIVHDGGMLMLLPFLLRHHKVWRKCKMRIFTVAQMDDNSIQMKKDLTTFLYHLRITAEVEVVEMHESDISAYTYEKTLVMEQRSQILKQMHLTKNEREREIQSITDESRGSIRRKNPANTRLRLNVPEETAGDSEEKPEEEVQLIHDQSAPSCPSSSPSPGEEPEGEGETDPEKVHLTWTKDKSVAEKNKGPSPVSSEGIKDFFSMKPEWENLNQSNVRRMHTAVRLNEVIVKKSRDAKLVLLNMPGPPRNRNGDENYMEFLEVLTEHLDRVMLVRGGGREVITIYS
Diaphorase act: activates diaphorase or chemically reduces, flagging diaphorase assay artifacts | Diaphorase/resazurin coupled assay, resorufin fluorescence, 16 min; stronger effect = higher value; 1 = vehicle wells, 0 = NADH-free wells | AID 1229 | activation factor at 20 µM | 0.005% of 190,000 active;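 active means diaphorase activity raised at least twofold by the compound at 20 µM; inactive means activation factor below 2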
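Material: Clostridium kluyveri diaphorase, purified enzyme; Quantity: enzyme 0.07 U/mL final; Medium: HEPES pH 7.4 buffer with MgCl2 and Tween 20; Dosing: single compound dose of 20 µM, 1% DMSO final; Schedule: 16 min reaction at room temperature; Measured by: red resorufin fluorescence at 544/590 nm excitation/emission.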
Of the large screens only hits and unclear results are named; the others gave an inactive call.

O=C1c2ccccc2C(=O)N1CC#CCN1CCN(C(c2ccccc2)c2ccccc2)CC1	WT yeast gro inh 67.6 (no result: ROMK mod)
Cc1ccc(NC(=O)N2CCCC(C(=O)O)C2)cc1 (configuration not stated)	none (no result: Diaph inh CS, WT yeast gro inh, L major viab, ROMK mod, Diaphorase act)
CCCN1Cc2cccc(C(=O)Nc3ccc4c(c3)OCCO4)c2C1=O	L major viab 69 (no result: ROMK mod)
Cc1ccc(Nc2nc(-c3ccc(S(=O)(=O)N4CCCC4)cc3)cs2)cc1C	L major viab 90
CCN(c1ccccc1)S(=O)(=O)c1ccc(C(=O)NCC(c2cccs2)N(C)C)cc1 (configuration not stated)	L major viab 89.7
O=C(Nc1cccnc1)c1cc(-c2ccccc2)on1	ROMK mod 3.5
Cc1ccc(Nc2nc(C)c(CCC(C)C)c(=O)[nH]2)cc1	none (no result: Cl transport mod)
O=C(Nc1nnc(SCc2ccccc2Cl)s1)C1COc2ccccc2O1 (configuration not stated)	WT yeast gro inh 60 (no result: ROMK mod)
Clc1cccc(CSc2nnc(-c3ccccn3)n2Cc2ccco2)c1	none (no result: Cl transport mod)
O=C(c1cccc(F)c1)N1CCN(C(=O)c2cc3ncc(Br)cn3n2)CC1	none (no result: Cl transport mod)
CCCCCCOc1cccc(N)c1	none (no result: Cl transport mod)
CCOc1ccc(-c2nc(N)ncc2Oc2ccccc2Br)c(O)c1	WT yeast gro inh 92.0
CN1CCN(C2=C(Cl)C(=O)N(Cc3ccccc3)C2=O)CC1	L major viab 96
COC(=O)c1nn(-c2ccccc2)c(Sc2ccc(C)cc2)c1/C=N/O	none (no result: ROMK mod, Cl transport mod)
CC(NC(=O)c1cc(S(=O)(=O)N(C)C)ccc1N1CCCC1)C1CC2CCC1C2 (configuration not stated)	none
COc1cccc(C2=CC(c3ccc(N(C)C)cc3)n3nnnc3N2)c1 (configuration not stated)	none (no result: Cl transport mod)
CC(C)NC(=O)/C(C#N)=C/c1cccc(NC(=O)c2ccccc2Cl)c1	L major viab 100 (no result: ROMK mod)
CC(=O)Nc1ccc(S(=O)(=O)N(C)CC(=O)OCC(=O)Nc2cccnc2Cl)cc1	none
Cc1cccc(C(=O)NC(=S)Nc2ccc(Cc3ccncc3)cc2)c1	WT yeast gro inh 61
CCOC(=O)c1c(C)n(-c2ccc(C)cc2)c2ccc(OCC(O)CNCC3CCCO3)cc12 (configuration not stated)	WT yeast gro inh 72.1, L major viab 100.4
CC1/C(=N/O)CC(c2ccccc2)N(C)C1c1ccccc1 (configuration not stated)	WT yeast gro inh 98 (no result: ROMK mod)
CCSC1=C(C#N)C(c2ccc(Cl)cc2)C2=C(CCCC2=O)N1 (configuration not stated)	L major viab 95
CC1(C)CC(N=Cc2c(O)n(Cc3ccc4c(c3)OCO4)c(=O)c3ccccc23)CC(C)(C)N1	L major viab 101
Cc1ccc(C)c(-n2c(C)cc(/C=N/NC(=O)c3c(C)nc4cc(C)ccn34)c2C)c1	none
O=C(N/N=C/c1cccc(F)c1)c1cc(-c2ccco2)nc2ccccc12	WT yeast gro inh 59.9 (no result: ROMK mod, Cl transport mod)
C=CCn1c(-c2ccccc2)nc2nc3ccccc3nc21	none (no result: ROMK mod)
O=C(O)C(Cc1c[nH]c2ccccc12)N1C(=O)c2ccccc2C1=O (configuration not stated)	none (no result: Diaph inh CS, WT yeast gro inh, L major viab, ROMK mod, Diaphorase act)
COc1ccc(Cc2nc3ccc(S(=O)(=O)N4CCOCC4)cc3[nH]2)cc1OC	none (no result: ROMK mod)
Cc1[nH]c2ccc3ncccc3c2c1C	L major viab 56
Cc1ccc(S(=O)(=O)c2c(C)cc(C)nc2Cl)c(C)c1	L major viab 100.5 (no result: ROMK mod, Cl transport mod)
c1ccc2c(Nc3ccc4c(c3)OCCO4)c3c(nc2c1)CCCC3	L major viab 99
O=C(NCc1ccc(S(=O)(=O)NC2CCCCC2)s1)c1ccccc1	none (no result: Diaph inh CS, WT yeast gro inh, L major viab, ROMK mod, Diaphorase act)
CCN(CC)S(=O)(=O)c1ccc(-c2nnc(SCC(=O)N3c4ccccc4CC3C)n2CC)cc1 (configuration not stated)	L major viab 91
COc1ccc(N(CC(=O)Nc2nccs2)S(=O)(=O)c2c(C)[nH]c(=O)[nH]c2=O)cc1	none
COc1cc(NC(=S)Nc2cccc(Cl)c2Cl)c(OC)cc1Cl	L major viab 59 (no result: ROMK mod)
COCC(=O)/C=C1\Sc2ccccc2N1C	none (no result: ROMK mod)
Cc1ccc(-c2csc3nc4c5ccccc5c(NCCCN5CCOCC5)nn4c(=O)c23)cc1	WT yeast gro inh 75, L major viab 101
CC(C)(C)c1cc(C(c2cccnc2)N2CCN(CCO)CC2)cc(C(C)(C)C)c1O (configuration not stated)	WT yeast gro inh 71.7, L major viab 100.2
Cc1ccc(C(c2nnnn2Cc2ccccc2)N2CCN(Cc3ccccc3)CC2)cc1 (configuration not stated)	Diaph inh CS 79.4, L major viab 92.0 (no result: ROMK mod)
O=C1Nc2ccc(Br)cc2/C1=C/C1CC=CCC1 (configuration not stated)	L major viab 99
COC(=O)c1ccc(CNC(=O)COc2ccccc2Br)o1	none (no result: ROMK mod, Cl transport mod)
COc1ccc(S(=O)(=O)N(CC(=O)Nc2ccc(S(=O)(=O)N3CCOCC3)cc2)Cc2ccc(F)cc2)cc1	L major viab 97
CCOC(=O)C(=CN=C(N)Nc1nc2ccccc2o1)C(=O)OCC	L major viab 56
O=C(NCCCN1CCOCC1)C(=O)NCc1ccccc1Cl	none (no result: ROMK mod)
COCCN(C(=O)CCl)C(C(=O)NC1CCCCC1)c1ccccc1C (configuration not stated)	L major viab 99
COc1ccccc1Cn1c(=O)c2ccccc2n2c(Sc3ncnc4sccc34)nnc12	L major viab 89 (no result: ROMK mod)
Cc1cccc(NC(=O)C(=O)NCCCN2CCOCC2)c1	none
O=C(CN1C(=O)/C(=C\c2ccc(F)cc2)Oc2ccccc21)N1CCN(c2ccccn2)CC1	none
O=C(c1ccc2c(=O)n(-c3ccccc3)c(=S)[nH]c2c1)N1CCCCC1	none
CCN1CCCC1CNCc1cccc(OC)c1OCc1ccc(F)cc1 (configuration not stated)	L major viab 63
N#Cc1cccc(Oc2ccc(-c3cnc4ccccc4n3)cc2)c1C#N	none (no result: ROMK mod)
O=C1CN(C(=O)CSc2nc3cc(Cl)ccc3c(=O)n2Cc2ccccc2)c2ccccc2N1	Cl transport mod 24 (no result: ROMK mod)
COc1ccccc1NS(=O)(=O)c1cc(NC(=O)CCNC(C)=O)ccc1C	none
CCCOc1ccc(C(O)(CCC)CCN2CCCCC2)cc1 (configuration not stated)	none (no result: ROMK mod)
Cc1cccc(N2CCN(Cc3nc(-c4ccccc4Cl)oc3C)CC2)n1	none
N=C(c1cccc([N+](=O)[O-])c1)N1CCCCC1	none (no result: Diaph inh CS, Diaphorase act)
COc1cc(NC(=O)CSc2nnc(C)s2)cc(OC)c1	none
Cc1cnc(C(=O)OCC(=O)N2c3ccccc3NC(=O)C2(C)C)cn1	none
Cc1nn(C)c(C)c1S(=O)(=O)N(CC(=O)Nc1ccc2c(c1)OCO2)c1ccc(C(C)C)cc1	L major viab 50.1 (no result: ROMK mod)
CCn1c(SCC(=O)NCc2ccco2)nnc1-c1ccncc1	none
Oc1ccccc1-c1nc(N2CCCC2)c2ccccc2n1	none
Cn1c(=O)oc2cc(S(=O)(=O)NCc3ccccc3)ccc21	none
COc1cccc(C(=O)C2CCCN(Cc3cccc(-n4nc(C)cc4C)c3)C2)c1 (configuration not stated)	none
N#CC(c1nc2ccccc2nc1N1CCCC1)S(=O)(=O)c1ccccc1 (configuration not stated)	Diaph inh CS 53 (no result: Cl transport mod)
